Test results as given in paper PMC7848789 (SLAS discovery : advancing life sciences R & D, 2019).
Read-outs that look alike come from different tables or passages of the source. Where a SMILES comes first, the peptide text is derived from it.

Experiments:
HEK293T cells = test: CellTiter-Glo acute cell death counterscreen; type: cell-based; settings: 1 hour; at the highest concentration tested of 45.8 μM
[1] = biological target: Recombinant human HDAC1 enzyme (Homo sapiens, UniProt Q13547); test: HDAC-Glo I/II enzymatic assay; type: biochemical; settings: for Activity outcome in HDAC1 enzymatic HDAC-Glo I/II assay: qHTS, 11 concentrations, active = CRC class 1 and 2 and AUC>100; for Emax: read-out: % Efficacy, HDAC-Glo: HDAC1
[2] = test system: HDAC class I and II activity in HEK293T cells; test: HDAC-Glo I/II cellular assay in HEK293T cells; type: cell-based; settings: qHTS, 1 hour, active = CRC class 1 and 2 and AUC>100
HDAC1–86b = HDAC1–86b (Homo sapiens, UniProt Q13547); test: HDAC1-86b SplitLuc CETSA in HEK293T cells; type: binding; settings: for Activity outcome in SplitLuc CETSA (thermal stabilization of HDAC1–86b): 49°C, active = CRC class 1 and 2 and AUC>50; for Average IC50 ± SD (% Efficacy), SplitLuc CETSA: HEK293T: thermal stabilization at 49°C, n=2
[3] = biological target: HDAC1-NanoLuc fusion protein (Homo sapiens, UniProt Q13547); test: HDAC1 NanoBRET target engagement assay in HEK293T cells; type: binding; settings: for Activity outcome in NanoBRET (HDAC1 engagement, displacement of SAHA tracer) / Average IC50 ± SD, NanoBRET: HEK293T: HEK293T; for Activity outcome in NanoBRET (HDAC1 engagement, displacement of SAHA tracer): 28.9 μM to 0.49 nM, active = CRC class 1 and 2 and AUC>100; for Emax: read-out: % Efficacy, NanoBRET: HEK293T; for Average IC50 ± SD, NanoBRET: HEK293T: n=2
[4] = test system: HDAC class I and II activity in HeLa cells; test: HDAC-Glo I/II cellular assay in HeLa cells; type: cell-based; settings: qHTS; 1 hour; active = CRC class 1 and 2 and AUC>100
[5] = Fluorescence counterscreen; type: physicochemical; settings: excited at 450 nm, emission 500–750 nm; 610 nm channel of NanoBRET
Method in brief: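 Cell-free scan: test compound pinned into wells of growth medium alone (final DMSO 0.28 %), no cells or tracer added. Wells excited at 450 nm and emission read every 10 nm across 500–750 nm to build a full spectrum, flagging intrinsic fluorescence near the 610 nm NanoBRET acceptor channel.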

isolated HDAC1 = settings: read-out: reported IC50 against isolated HDAC1; cited from earlier work

Recombinant human HDAC1 enzyme, sequence (Q13547 whole entry): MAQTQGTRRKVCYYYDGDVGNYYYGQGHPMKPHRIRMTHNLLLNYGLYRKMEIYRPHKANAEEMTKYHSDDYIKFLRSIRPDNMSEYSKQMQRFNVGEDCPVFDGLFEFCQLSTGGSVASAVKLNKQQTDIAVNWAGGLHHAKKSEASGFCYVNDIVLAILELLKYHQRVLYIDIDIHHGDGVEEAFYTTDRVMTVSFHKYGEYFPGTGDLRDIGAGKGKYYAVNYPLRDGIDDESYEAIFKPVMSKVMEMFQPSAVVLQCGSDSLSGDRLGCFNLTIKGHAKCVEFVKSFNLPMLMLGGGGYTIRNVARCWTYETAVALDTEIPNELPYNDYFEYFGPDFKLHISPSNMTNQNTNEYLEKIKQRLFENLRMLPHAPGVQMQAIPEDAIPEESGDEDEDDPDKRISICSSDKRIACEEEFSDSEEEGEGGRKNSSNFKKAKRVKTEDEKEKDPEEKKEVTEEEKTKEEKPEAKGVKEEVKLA
HDAC1-NanoLuc fusion protein, sequence (Q13547 whole entry, the tested form may be a part): as the sequence (Q13547 whole entry) above
HDAC1–86b, sequence (Q13547 whole entry, the tested form may be a part): as the sequence (Q13547 whole entry) above

| Compound | Activity outcome in HDAC1 enzymatic HDAC-Glo I/II assay [1] | Activity outcome in HEK293T cellular HDAC-Glo I/II assay [2] | IC50 [1] | Emax [1] | also measured |
| --- | --- | --- | --- | --- | --- |
| CCS(=O)(=O)N1CCN(c2ccc(Nc3ncc(C(N)=O)c(NC4CC4)n3)cc2)CC1 [Cerdulatinib] | – | – | – | – | Acute effect on HEK293T cell viability (CellTiter-Glo) (HEK293T cells): reduced HEK293T cell viability |
| COc1cc(OC)c2c(=O)[nH]c(-c3cc(C)c(OCCO)c(C)c3)nc2c1 [RVX-208] | active | – | – | – | – |
| CN1CCc2c(c3ccccc3n2Cc2ccc(C(=O)NO)cc2)C1 [Tubastatin A] | weak activity | weak activity | – | – | Activity outcome in SplitLuc CETSA (thermal stabilization of HDAC1–86b) (HDAC1–86b): inactive; Activity outcome in NanoBRET (HDAC1 engagement, displacement of SAHA tracer) [3]: inactive |
| CC(=O)Nc1ccc(C(=O)Nc2ccccc2N)cc1 [Tacedinaline] | active | – | – | – | Activity outcome in HeLa cellular HDAC-Glo I/II assay [4]: relatively weak activity (below the activity cutoff) |
| Cc1ccc(NC(=O)CCCCCC(=O)Nc2ccccc2N)cc1 [TC-H-106] | active | relatively weak activity (below the activity cutoff) | – | – | Activity outcome in HEK293T cellular HDAC-Glo I/II assay ([2]; listed as TC-H 106): either inactive or did not pass the activity cutoff; Activity outcome in HeLa cellular HDAC-Glo I/II assay [4]: relatively weak activity (below the activity cutoff) |
| CCCSc1ccc2nc(NC(=O)OC)[nH]c2c1 [Albendazole] | – | – | 7700 ± 800 nM | 93% | – |
| N=C(N)c1ccc2cc(OC(=O)c3ccc(N=C(N)N)cc3)ccc2c1 [Nafamostat] | – | – | 1300 ± 100 nM | 97% | Average IC50 ± SD (% Efficacy), SplitLuc CETSA: HEK293T (HDAC1–86b): Inactive; IC50 [3]: 11800 ± 2900 nM; Activity outcome in NanoBRET (HDAC1 engagement, displacement of SAHA tracer) [3]: weakly engage HDAC1; Emax [3]: 37% |
| COc1ccc(-c2nc(N3CCOCC3)c3sc(CN(C)c4ncc(C(=O)NO)cn4)cc3n2)cn1 [CUDC-907] | most potent | most potent | – | – | Activity outcome in SplitLuc CETSA (thermal stabilization of HDAC1–86b) (HDAC1–86b): most potent |
| Cn1cc(CNCC2CCN(c3ncc(C(=O)NO)cn3)CC2)c2ccccc21 [Quisinostat] | most potent | most potent | – | – | Activity outcome in SplitLuc CETSA (thermal stabilization of HDAC1–86b) (HDAC1–86b): most potent |
| CCCCN(Cc1ccc(C(=O)NO)cc1)C(=O)Nc1ccccc1 [Nexturastat A] | – | – | – | – | Activity outcome in NanoBRET (HDAC1 engagement, displacement of SAHA tracer) [3]: engagement |
| CNC(=O)c1ccccc1Sc1ccc2c(/C=C/c3ccccn3)n[nH]c2c1 [Axitinib] | – | – | 3000 ± 200 nM | 90% | Average IC50 ± SD (% Efficacy), SplitLuc CETSA: HEK293T (HDAC1–86b): Inactive; Average IC50 ± SD, NanoBRET: HEK293T [3]: Inactive |
| Nc1ccc2c(c1)CN1C(=O)c3ccccc3C1=N2 [Daniquidone] | – | – | 2100 ± 600 nM | 92% | Intrinsic fluorescence [5]: fluorescence over the 500–750 nm range |
| O=S(=O)(O)c1ccc2[nH]c(-c3ccccc3)nc2c1 [Ensulizole] | – | – | 2400 ± 300 nM | 99% | – |
| O=C(Nc1cccc(Cl)c1)Nc1ncc(CCNc2ncnc3ccsc23)s1 [SNS-314] | – | – | – | – | IC50 [3]: 549 nM; Activity outcome in NanoBRET (HDAC1 engagement, displacement of SAHA tracer) [3]: engagement; Acute effect on HEK293T cell viability (CellTiter-Glo) (HEK293T cells): acute cell death |
| NC(=O)c1cccc2[nH]c(-c3ccc([C@@H]4CCCN4)cc3F)nc12 [A-966492] | active | – | – | – | – |
| Cn1cc(C(=O)Cc2ccccc2)cc1/C=C/C(=O)NO [APHA Compound 8] | active | either inactive or did not pass the activity cutoff | – | – | – |
| CCC(=O)CCCCC[C@@H]1NC(=O)[C@H]2CCCCN2C(=O)[C@H]([C@@H](C)CC)NC(=O)[C@H](Cc2cn(OC)c3ccccc23)NC1=O [Apicidin] | most potent | most potent | – | – | Activity outcome in SplitLuc CETSA (thermal stabilization of HDAC1–86b) (HDAC1–86b): most potent |
| O=C(Nc1ccc([N+](=O)[O-])cc1Cl)c1cc(Cl)ccc1O [Niclosamide] | – | – | 2800 ± 10 nM | 99% | Average IC50 ± SD (% Efficacy), SplitLuc CETSA: HEK293T (HDAC1–86b): Inactive; Average IC50 ± SD, NanoBRET: HEK293T [3]: Inactive |

| Compound | Activity outcome in HDAC1 enzymatic HDAC-Glo I/II assay [1] | Activity outcome in HEK293T cellular HDAC-Glo I/II assay [2] | IC50 [1] | Emax [1] | also measured |
| --- | --- | --- | --- | --- | --- |
| Cc1oncc1C(=O)Nc1ccc(C(F)(F)F)cc1 [Leflunomide] | – | – | 3000 ± 200 nM | 96% | Average IC50 ± SD (% Efficacy), SplitLuc CETSA: HEK293T (HDAC1–86b): Inactive; Average IC50 ± SD, NanoBRET: HEK293T [3]: Inactive |
| O=C(CCCCC[C@@H]1NC(=O)[C@H]2CCCCN2C(=O)[C@H](Cc2ccccc2)NC(=O)[C@H](Cc2ccccc2)NC1=O)C1CO1 (some centres unmarked) [Trapoxin A] (HELM PEPTIDE1{F.F.[O=C([C@H]1CCCCN1[*:1])[*:2]].[O=C(CCCCC[C@H](N[*:1])C(=O)[*:2])C1CO1]}$PEPTIDE1,PEPTIDE1,1:R1-4:R2$$$V2.0) | most potent | most potent | – | – | Activity outcome in SplitLuc CETSA (thermal stabilization of HDAC1–86b) (HDAC1–86b): most potent |
| O=C(CCCCCCC(=O)Nc1cccnc1)NO [Pyroximide] | – | inactive | – | – | – |
| Nc1cc(F)ccc1NC(=O)c1ccc(CNC(=O)/C=C/c2cccnc2)cc1 [Chidamide] | active | relatively weak activity (below the activity cutoff) | – | – | Activity outcome in HeLa cellular HDAC-Glo I/II assay [4]: relatively weak activity (below the activity cutoff) |
| O=C(CCCCCCSc1ccc2ccccc2c1)NO [HNHA] | inactive | inactive | – | – | – |
| O=C(/C=C/c1ccc(CN(CCO)CCc2c[nH]c3ccccc23)cc1)NO [Dacinostat] | – | most potent | – | – | – |
| CC(C)C(=O)SCCCCCCC(=O)Nc1nc(-c2ccccc2)cs1 [PTACH] | inactive | showed HDAC inhibition | – | – | Activity outcome in NanoBRET (HDAC1 engagement, displacement of SAHA tracer) [3]: engagement |
| Nc1ccccc1NC(=O)c1ccc(CNC(=O)OCc2cccnc2)cc1 [Entinostat] | active | relatively weak activity (below the activity cutoff) | – | – | Activity outcome in HeLa cellular HDAC-Glo I/II assay [4]: relatively weak activity (below the activity cutoff) |
| CC(=O)Oc1ccccc1C(=O)Nc1ncc([N+](=O)[O-])s1 [Nitazoxanide] | – | – | 5100 ± 300 nM | 95% | – |
| C=C1CN(Cc2ccc(C(=O)Nc3ccccc3N)cc2)C(=O)c2ccccc21 [MI 192] | active | relatively weak activity (below the activity cutoff) | – | – | IC50 (isolated HDAC1): 4800 nM; IC50 ([1]; read-out: IC50 in the enzymatic assay (HDAC1), HDAC-Glo I/II, Epigenetic-Focused collection): 80 nM; Activity outcome in NanoBRET (HDAC1 engagement, displacement of SAHA tracer) [3]: engage HDAC1 in cells; Activity outcome in HeLa cellular HDAC-Glo I/II assay [4]: relatively weak activity (below the activity cutoff) |
| c1ccc2[nH]c(-c3cscn3)nc2c1 [Thiabendazole] | – | – | 3800 ± 600 nM | 90% | Average IC50 ± SD (% Efficacy), SplitLuc CETSA: HEK293T (HDAC1–86b): Inactive; Average IC50 ± SD, NanoBRET: HEK293T [3]: Inactive |
| O=C(NO)c1ccc(CC(=O)N(CCO)c2ccccc2)cc1 [HPOB] | weak activity | weak activity | – | – | Activity outcome in SplitLuc CETSA (thermal stabilization of HDAC1–86b) (HDAC1–86b): did not pass the activity cutoff; Activity outcome in NanoBRET (HDAC1 engagement, displacement of SAHA tracer) [3]: did not pass the activity cutoff |
| Oc1ccc(/C=C/c2cc(O)cc(O)c2)cc1 [Resveratrol] | – | – | 1500 ± 10 nM | 95% | Average IC50 ± SD (% Efficacy), SplitLuc CETSA: HEK293T (HDAC1–86b): Inactive |
| CN(C)C(=O)COC(=O)Cc1ccc(OC(=O)c2ccc(NC(=N)N)cc2)cc1 [Camostat] | – | – | 1100 ± 100 nM | 95% | Average IC50 ± SD (% Efficacy), SplitLuc CETSA: HEK293T (HDAC1–86b): Inactive; IC50 [3]: 8200 ± 1400 nM; Activity outcome in NanoBRET (HDAC1 engagement, displacement of SAHA tracer) [3]: weakly engage HDAC1; Emax [3]: 90% |
| CCCCNNC(=O)c1ccc(Br)cc1 [UF 010] | weak activity | weak activity | – | – | Activity outcome in SplitLuc CETSA (thermal stabilization of HDAC1–86b) (HDAC1–86b): did not pass the activity cutoff; Activity outcome in NanoBRET (HDAC1 engagement, displacement of SAHA tracer) [3]: did not pass the activity cutoff |
| O=C(CCCCCCC(=O)Nc1ccc([C@H]2O[C@@H](CSc3nc(-c4ccccc4)c(-c4ccccc4)o3)C[C@@H](c3ccc(CO)cc3)O2)cc1)NO [Tubacin] | weak activity | weak activity | – | – | Activity outcome in SplitLuc CETSA (thermal stabilization of HDAC1–86b) (HDAC1–86b): did not pass the activity cutoff; Activity outcome in NanoBRET (HDAC1 engagement, displacement of SAHA tracer) [3]: did not pass the activity cutoff |
| O=C(Nc1ncc([N+](=O)[O-])s1)c1cccs1 [Tenonitrozole] | – | – | 1700 ± 10 nM | 93% | – |
